Converted amounts (≈) assume the structure as drawn. Like-named read-outs stand apart in the source and are kept apart here.
Experiments:
S. aureus Mu50 [1] = experiment: Bacteriostatic effect; type: cell-based; conditions: for Fold more effective than vancomycin (MIC) / Fold by which 7b and 12a are more effective than the antibiotic (MIC): S. aureus Mu50; for Fold more effective than vancomycin (MIC): vs vancomycin 8 μg/ml; for MIC: Staphylococcus aureus; for Fold by which 7b and 12a are more effective than the antibiotic (MIC): label = antibiotic compared; for MIC, S. aureus Mu50: MRSA strain Mu50, comparison with clinically used antibiotics
S. aureus Mu3 = experiment: Bacteriostatic effect; type: cell-based; conditions: Staphylococcus aureus, MU3, 16 h, read-out: Bacteriostatic effect, MIC, S. aureus Mu3
S. aureus Mu50 [2] = experiment: Bactericidal effect; type: cell-based; conditions: at 50 μM, 2 hr treatment
Summary of the method: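 S. aureus Mu50 cells in log phase (OD600 ≈ 0.5) were mixed with a range of test compound concentrations and shaken at 1,000 rpm at 37 °C for 2 hr. Cultures were serially diluted in LB broth, plated on LB agar and incubated at 37 °C overnight. Colony-forming units were counted, and the bactericidal effect was taken as the reduction in CFU.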

S. aureus 6538 = experiment: Bacteriostatic effect; type: cell-based
S. aureus K2361 (NorA++) = experiment: Bacteriostatic effect; type: cell-based; conditions: Staphylococcus aureus, read-out: Bacteriostatic effect, MIC, NorA++ K2361
S. aureus N315 = experiment: Bacteriostatic effect; type: cell-based; conditions: Staphylococcus aureus, N315, 16 h, read-out: Bacteriostatic effect, MIC, S. aureus N315
B. subtilis 168 = experiment: Bacteriostatic effect; type: cell-based; conditions: Bacillus subtilis, 168, 16 h, read-out: Bacteriostatic effect, MIC, B. subtilis 168
EcSecA [3] = biological target: T1, EcSecA (Escherichia coli, UniProt P10408); experiment: Ion-channel activity of SecA-liposomes in oocytes, EcSecA; type: biochemical, E. coli
T1 sequence (P10408 whole entry): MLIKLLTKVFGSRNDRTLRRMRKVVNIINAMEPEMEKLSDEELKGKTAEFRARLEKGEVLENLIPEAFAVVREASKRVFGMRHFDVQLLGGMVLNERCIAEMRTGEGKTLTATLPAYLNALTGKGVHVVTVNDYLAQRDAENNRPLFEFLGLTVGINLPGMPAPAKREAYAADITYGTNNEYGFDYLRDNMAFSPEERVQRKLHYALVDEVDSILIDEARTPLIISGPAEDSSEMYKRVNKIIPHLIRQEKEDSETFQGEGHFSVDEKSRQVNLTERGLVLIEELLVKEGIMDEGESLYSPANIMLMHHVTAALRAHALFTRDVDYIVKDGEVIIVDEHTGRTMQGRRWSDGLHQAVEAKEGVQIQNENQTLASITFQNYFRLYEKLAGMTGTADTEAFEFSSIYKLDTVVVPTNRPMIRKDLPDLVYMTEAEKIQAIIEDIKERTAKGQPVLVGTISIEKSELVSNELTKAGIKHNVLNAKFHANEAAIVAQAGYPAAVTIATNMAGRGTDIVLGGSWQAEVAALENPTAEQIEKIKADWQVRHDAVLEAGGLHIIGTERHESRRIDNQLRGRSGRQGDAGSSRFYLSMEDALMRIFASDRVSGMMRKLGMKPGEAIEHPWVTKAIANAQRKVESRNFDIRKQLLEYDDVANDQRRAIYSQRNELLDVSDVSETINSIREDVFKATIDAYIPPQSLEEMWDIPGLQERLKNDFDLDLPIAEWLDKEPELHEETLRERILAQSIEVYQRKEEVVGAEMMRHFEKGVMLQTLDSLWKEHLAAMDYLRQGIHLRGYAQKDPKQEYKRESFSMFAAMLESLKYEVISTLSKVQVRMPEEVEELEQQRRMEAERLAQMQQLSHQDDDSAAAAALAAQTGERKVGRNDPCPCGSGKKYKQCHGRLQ
Summary of the method: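 SecA reconstituted with liposomes, plus proOmpA, 2 mM ATP, 1 mM Mg(OAc)2 and varied test compound concentrations, was injected into Xenopus laevis oocytes (120 ng liposomes, 120 ng SecA, 14 ng proOmpA per 50 nl). Oocytes were held 3 hr at 23 C, then current was recorded by voltage clamp for 1 min. Net channel current came from inward and outward currents.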

S. aureus K2068 (MepA++) = experiment: Bacteriostatic effect; type: cell-based; conditions: Staphylococcus aureus, read-out: Bacteriostatic effect, MIC, MepA++ K2068
S. aureus K2908 (MepA−) = experiment: Bacteriostatic effect; type: cell-based; conditions: Staphylococcus aureus, read-out: Bacteriostatic effect, MIC, MepA− K2908
S. aureus Newman = experiment: Bacteriostatic effect; type: cell-based; conditions: Staphylococcus aureus, 16 h, read-out: Bacteriostatic effect, MIC, S. aureus Newman
EcSecA [4] = biological target: T1, EcSecA; experiment: Intrinsic ATPase activity of full EcSecA; type: biochemical, E. coli
EcSecA [5] = biological target: T1, EcSecA; experiment: In vitro translocation activity with SecA-liposomes; type: biochemical, E. coli; conditions: reconstituted SecA-only liposomes, proOmpA, immunoblots
Summary of the method: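 Reconstituted SecA-only liposomes (stored at −80 °C, frozen-thawed once), E. coli SecA and proOmpA added separately to translocation buffer before the reaction, with 12 μg liposomes per reaction and varied SecA amounts. Test compound at various concentrations; reaction at 37 °C for 45 min. proOmpA translocation efficiency read by immunoblot.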

E. coli NR698 = experiment: Bacteriostatic effect; type: cell-based; conditions: Escherichia coli, NR698, 24 h, read-out: MIC, E. coli NR698
SaSecA1 = biological target: T2, SaSecA1 (Staphylococcus aureus, UniProt O06446); experiment: Ion-channel activity of SecA-liposomes in oocytes, SaSecA1; type: biochemical
T2 sequence (O06446 1-843): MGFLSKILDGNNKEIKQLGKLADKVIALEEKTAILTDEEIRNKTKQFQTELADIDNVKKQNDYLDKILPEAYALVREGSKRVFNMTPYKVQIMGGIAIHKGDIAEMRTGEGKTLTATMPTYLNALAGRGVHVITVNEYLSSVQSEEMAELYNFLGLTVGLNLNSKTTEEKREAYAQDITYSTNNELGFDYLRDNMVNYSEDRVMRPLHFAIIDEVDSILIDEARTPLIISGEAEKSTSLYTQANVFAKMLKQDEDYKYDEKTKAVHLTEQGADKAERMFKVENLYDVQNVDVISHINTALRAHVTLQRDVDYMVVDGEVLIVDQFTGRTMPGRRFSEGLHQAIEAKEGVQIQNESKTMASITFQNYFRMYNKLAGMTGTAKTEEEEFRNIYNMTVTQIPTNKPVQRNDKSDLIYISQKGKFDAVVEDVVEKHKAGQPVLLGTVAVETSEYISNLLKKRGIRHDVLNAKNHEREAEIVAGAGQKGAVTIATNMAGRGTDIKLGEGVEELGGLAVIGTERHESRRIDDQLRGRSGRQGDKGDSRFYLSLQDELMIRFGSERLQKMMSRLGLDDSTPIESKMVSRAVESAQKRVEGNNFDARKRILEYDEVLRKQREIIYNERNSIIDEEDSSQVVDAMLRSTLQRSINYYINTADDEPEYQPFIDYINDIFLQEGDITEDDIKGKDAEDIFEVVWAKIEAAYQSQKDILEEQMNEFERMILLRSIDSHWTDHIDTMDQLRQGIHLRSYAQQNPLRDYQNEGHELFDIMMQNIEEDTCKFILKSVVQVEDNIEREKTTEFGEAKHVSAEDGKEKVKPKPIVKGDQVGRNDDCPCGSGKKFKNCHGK

S. aureus K1758 (NorA−) = experiment: Bacteriostatic effect; type: cell-based; conditions: Staphylococcus aureus, read-out: Bacteriostatic effect, MIC, NorA− K1758
EcSecAN68 = EcSecAN68 (Escherichia coli, UniProt P10408); experiment: biochemical; design: species or system E. coli
Chain of EcSecAN68 (P10408 1-610): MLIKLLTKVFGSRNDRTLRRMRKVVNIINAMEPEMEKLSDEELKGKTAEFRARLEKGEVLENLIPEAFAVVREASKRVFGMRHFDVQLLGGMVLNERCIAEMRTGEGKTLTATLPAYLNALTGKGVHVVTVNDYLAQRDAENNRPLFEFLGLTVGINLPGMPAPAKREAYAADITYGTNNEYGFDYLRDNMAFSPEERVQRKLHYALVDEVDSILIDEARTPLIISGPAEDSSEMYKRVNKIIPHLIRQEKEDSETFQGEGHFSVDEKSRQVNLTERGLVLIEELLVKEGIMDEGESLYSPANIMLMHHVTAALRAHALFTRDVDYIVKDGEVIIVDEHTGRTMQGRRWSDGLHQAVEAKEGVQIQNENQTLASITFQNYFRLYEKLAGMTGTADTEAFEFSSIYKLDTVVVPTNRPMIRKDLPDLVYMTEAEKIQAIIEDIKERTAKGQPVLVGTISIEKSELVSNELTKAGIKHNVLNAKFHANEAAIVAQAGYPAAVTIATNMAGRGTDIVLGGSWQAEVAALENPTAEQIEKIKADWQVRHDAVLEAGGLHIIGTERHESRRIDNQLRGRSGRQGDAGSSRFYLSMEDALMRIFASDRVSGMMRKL

BaSecA1 = BaSecA1 (Bacillus anthracis, UniProt Q81X26); experiment: biochemical; design: species or system B. anthracis
Chain of BaSecA1 (Q81X26 whole entry, looked up): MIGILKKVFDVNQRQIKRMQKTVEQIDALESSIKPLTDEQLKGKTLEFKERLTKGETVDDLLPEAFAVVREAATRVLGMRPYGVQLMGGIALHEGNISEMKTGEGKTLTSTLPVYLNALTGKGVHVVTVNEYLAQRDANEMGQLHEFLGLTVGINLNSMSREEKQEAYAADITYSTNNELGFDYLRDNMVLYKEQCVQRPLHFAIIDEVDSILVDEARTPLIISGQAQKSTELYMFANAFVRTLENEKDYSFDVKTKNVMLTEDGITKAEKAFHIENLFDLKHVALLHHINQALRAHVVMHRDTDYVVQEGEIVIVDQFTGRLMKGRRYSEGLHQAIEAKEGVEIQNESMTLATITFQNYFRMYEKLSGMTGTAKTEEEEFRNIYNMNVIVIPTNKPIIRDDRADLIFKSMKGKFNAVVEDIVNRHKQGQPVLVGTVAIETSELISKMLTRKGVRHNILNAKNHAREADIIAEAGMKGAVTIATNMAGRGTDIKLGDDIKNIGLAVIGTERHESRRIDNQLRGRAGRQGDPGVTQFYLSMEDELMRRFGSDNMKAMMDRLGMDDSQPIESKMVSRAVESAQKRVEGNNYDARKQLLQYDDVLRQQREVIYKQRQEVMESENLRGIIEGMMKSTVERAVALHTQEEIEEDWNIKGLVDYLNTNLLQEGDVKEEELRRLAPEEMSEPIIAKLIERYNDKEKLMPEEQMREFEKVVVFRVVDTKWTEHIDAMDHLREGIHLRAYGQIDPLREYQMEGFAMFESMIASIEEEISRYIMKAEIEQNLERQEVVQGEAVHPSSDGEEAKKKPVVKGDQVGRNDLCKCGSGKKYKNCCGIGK

BsSecA = BsSecA (Bacillus subtilis, UniProt P28366); experiment: Ion-channel activity of SecA-liposomes in oocytes, BsSecA; type: biochemical
Chain of BsSecA (P28366 whole entry): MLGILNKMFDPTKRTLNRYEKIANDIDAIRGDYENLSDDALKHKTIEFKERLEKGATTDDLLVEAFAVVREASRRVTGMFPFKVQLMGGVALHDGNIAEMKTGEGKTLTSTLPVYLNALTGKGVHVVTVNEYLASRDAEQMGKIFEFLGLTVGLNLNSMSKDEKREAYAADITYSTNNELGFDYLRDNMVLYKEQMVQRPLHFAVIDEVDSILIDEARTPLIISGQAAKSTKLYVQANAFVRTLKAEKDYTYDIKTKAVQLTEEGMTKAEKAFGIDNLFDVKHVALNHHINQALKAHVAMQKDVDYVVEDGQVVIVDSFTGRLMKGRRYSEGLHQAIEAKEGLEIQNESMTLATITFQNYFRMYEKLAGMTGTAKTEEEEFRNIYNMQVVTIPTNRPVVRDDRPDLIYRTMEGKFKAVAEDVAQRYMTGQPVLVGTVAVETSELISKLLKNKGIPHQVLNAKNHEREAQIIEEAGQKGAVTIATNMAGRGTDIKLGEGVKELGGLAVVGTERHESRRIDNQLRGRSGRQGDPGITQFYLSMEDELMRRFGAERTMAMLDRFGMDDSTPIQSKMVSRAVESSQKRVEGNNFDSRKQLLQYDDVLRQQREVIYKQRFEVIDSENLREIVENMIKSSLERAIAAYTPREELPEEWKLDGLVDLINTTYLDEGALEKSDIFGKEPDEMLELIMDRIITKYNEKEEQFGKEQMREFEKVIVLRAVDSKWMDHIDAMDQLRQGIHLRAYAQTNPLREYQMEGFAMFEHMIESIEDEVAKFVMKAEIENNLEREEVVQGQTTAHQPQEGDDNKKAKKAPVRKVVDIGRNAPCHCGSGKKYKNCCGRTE
Summary of the method: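 Purified SecA was reconstituted into liposomes. After 3 hr at 23 C, ion current was recorded for 1 min by voltage clamp. Net inward/outward current gave channel opening.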

SpSecA = SpSecA (Streptococcus pyogenes, UniProt Q99Y96); experiment: Ion-channel activity of SecA-liposomes in oocytes, SpSecA; type: biochemical
Chain of SpSecA (Q99Y96 whole entry): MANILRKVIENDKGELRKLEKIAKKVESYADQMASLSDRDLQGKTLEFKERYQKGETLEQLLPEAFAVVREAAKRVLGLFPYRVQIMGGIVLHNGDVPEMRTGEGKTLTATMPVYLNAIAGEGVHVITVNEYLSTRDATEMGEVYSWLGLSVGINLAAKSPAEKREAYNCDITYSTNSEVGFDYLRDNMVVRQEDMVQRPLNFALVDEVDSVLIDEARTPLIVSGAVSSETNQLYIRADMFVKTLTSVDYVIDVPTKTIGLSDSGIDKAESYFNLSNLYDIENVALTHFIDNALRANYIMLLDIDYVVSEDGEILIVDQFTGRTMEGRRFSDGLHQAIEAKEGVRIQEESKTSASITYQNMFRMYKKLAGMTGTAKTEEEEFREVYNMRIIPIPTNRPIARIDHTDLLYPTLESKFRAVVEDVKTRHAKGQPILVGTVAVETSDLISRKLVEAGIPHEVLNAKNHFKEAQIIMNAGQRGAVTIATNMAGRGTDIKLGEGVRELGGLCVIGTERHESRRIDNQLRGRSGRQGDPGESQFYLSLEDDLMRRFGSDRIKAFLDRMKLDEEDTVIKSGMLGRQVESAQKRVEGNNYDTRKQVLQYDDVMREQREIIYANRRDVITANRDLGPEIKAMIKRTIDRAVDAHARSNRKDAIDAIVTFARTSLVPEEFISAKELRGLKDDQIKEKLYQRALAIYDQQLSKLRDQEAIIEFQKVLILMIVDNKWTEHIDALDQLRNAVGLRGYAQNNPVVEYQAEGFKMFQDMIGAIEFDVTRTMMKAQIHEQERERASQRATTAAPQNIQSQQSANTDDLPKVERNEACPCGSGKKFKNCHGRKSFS

[6] = MRSA, read-out: MIC, S. aureus Mu50
[7] = MU50, 16 h, read-out: Bacteriostatic effect, MIC, S. aureus Mu50
[8] = Staphylococcus aureus, 6538, 16 h, read-out: Bacteriostatic effect, MIC, S. aureus 6538
[9] = Staphylococcus aureus, 6538, 24 h, read-out: MIC, S. aureus 6538

CSc1nc(Cl)cc(Sc2nnc(-c3cc(C(F)(F)F)cc(C(F)(F)F)c3)[nH]2)n1 [Compound 7b, 4-((5-(3,5-Bis(trifluoromethyl)phenyl)-4H-1,2,4-triazol-3-yl)thio)-6-chloro-2-(methylthio)pyrimidine] was tested. Which “Fold more effective than vancomycin (MIC)” value (S. aureus Mu50 [1]) did it give?
Its value is 10 fold.

And the MIC (S. aureus Mu50 [1]; [6])?
The MIC was 0.75 µg/mL.

What about the MIC (S. aureus Mu50 [1]; [7]) of the same compound?
The MIC was 1.6 µM.

And the MIC (S. aureus Mu3)?
The MIC was 3.1 µM (≈ 1.46 µg/mL).

And the “Decrease of CFU of S. aureus Mu50” value (S. aureus Mu50 [2])?
Its value is 2 log units.

And the MIC (S. aureus 6538; [8])?
The MIC was 3.1 µM (≈ 1.46 µg/mL).

What about the MIC (S. aureus 6538; [9]) of the same compound?
The MIC was 3.1 µM (≈ 1.46 µg/mL).

What about the MIC (S. aureus K2361 (NorA++)) of the same compound?
Its MIC is 3.1 µM (≈ 1.46 µg/mL).

And the MIC (S. aureus N315)?
Its MIC is 0.8 µM (≈ 0.377 µg/mL).

What about the MIC (B. subtilis 168) of the same compound?
The MIC was 1.6 µM (≈ 0.755 µg/mL).

And the “Mode of inhibition, SecA-liposome channel activity, EcSecA” value (EcSecA [3]; inhibition kinetics, Figure 4)?
The value was “non-competitive inhibitor”.

And the MIC (S. aureus K2068 (MepA++))?
Its MIC is 3.1 µM (≈ 1.46 µg/mL).

What about the MIC (S. aureus K2908 (MepA−)) of the same compound?
Its MIC is 2.1 µM (≈ 0.991 µg/mL).

What about the MIC (S. aureus Newman) of the same compound?
The MIC was 1.6 µM (≈ 0.755 µg/mL).

What about the IC50 (EcSecA [4]) of the same compound?
The IC50 was > 200 µM.

What about the IC50 (EcSecA [5]) of the same compound?
Its IC50 is 2 µM.

And the MIC (E. coli NR698)?
The MIC was 4.7 µM (≈ 2.22 µg/mL).

What about the “Mode of inhibition, SecA-liposome channel activity, SaSecA” value (SaSecA1; inhibition kinetics, Figure 4) of the same compound?
The value was “non-competitive inhibitor”.

What about the MIC (S. aureus K1758 (NorA−)) of the same compound?
Its MIC is 3.1 µM (≈ 1.46 µg/mL).

Which “Fold more effective than vancomycin (MIC)” value (S. aureus Mu50 [1]) does the source give for FC(F)(F)c1cc(-c2nnc(Sc3cc(Cl)nc(Sc4ccccc4)n3)[nH]2)cc(C(F)(F)F)c1 [Compound 12a, 4-((5-(3,5-Bis(trifluoromethyl)phenyl)-4H-1,2,4-triazol-3-yl)thio)-6-chloro-2-(phenylthio) Pyrimidine] here?
Its value is 18 fold.

And the MIC (S. aureus Mu50 [1]; [6])?
Its MIC is 0.43 µg/mL.

And the MIC (S. aureus Mu50 [1]; [7])?
Its MIC is 0.8 µM.

And the MIC (S. aureus Mu3)?
Its MIC is 1.6 µM (≈ 0.854 µg/mL).

And the MIC (S. aureus 6538; [8])?
The MIC was 1.8 µM (≈ 0.961 µg/mL).

And the MIC (S. aureus 6538; [9])?
Its MIC is 1.8 µM (≈ 0.961 µg/mL).

And the IC50 (EcSecAN68)?
Its IC50 is 20 µM.

And the IC50 (BaSecA1)?
The IC50 was 1 µM.

What about the MIC (S. aureus K2361 (NorA++)) of the same compound?
Its MIC is 1.8 µM (≈ 0.961 µg/mL).

What about the MIC (S. aureus N315) of the same compound?
The MIC was 0.8 µM (≈ 0.427 µg/mL).

What about the MIC (B. subtilis 168) of the same compound?
Its MIC is 0.8 µM (≈ 0.427 µg/mL).

And the IC50 (EcSecA [3])?
The IC50 was 1.3 µM.

And the MIC (S. aureus K2068 (MepA++))?
Its MIC is 1.3 µM (≈ 0.694 µg/mL).

What about the MIC (S. aureus K2908 (MepA−)) of the same compound?
Its MIC is 1 µM (≈ 0.534 µg/mL).

What about the IC50 (EcSecA [4]) of the same compound?
Its IC50 is > 200 µM.

And the IC50 (BsSecA)?
Its IC50 is 2.3 µM.

And the IC50 (EcSecA [5])?
The IC50 was 4.8 µM.

What about the MIC (E. coli NR698) of the same compound?
The MIC was 3.1 µM (≈ 1.66 µg/mL).

What about the IC50 (SpSecA) of the same compound?
Its IC50 is 1.3 µM.

What about the IC50 (SaSecA1) of the same compound?
The IC50 was 1 µM.

And the MIC (S. aureus K1758 (NorA−))?
The MIC was 1.6 µM (≈ 0.854 µg/mL).

With CC[C@H]1OC(=O)[C@H](C)[C@@H](O[C@H]2C[C@@](C)(OC)[C@@H](O)[C@H](C)O2)[C@H](C)[C@@H](O[C@@H]2O[C@H](C)C[C@H](N(C)C)[C@H]2O)[C@](C)(O)C[C@@H](C)C(=O)[C@H](C)[C@@H](O)[C@]1(C)O [erythromycin] as the compound, how does the “Fold by which 7b and 12a are more effective than the antibiotic (MIC)” value (S. aureus Mu50 [1]) read?
Its value is > 1600 fold.

And the MIC (S. aureus Mu50 [1]; [6])?
The MIC was 1250 µg/mL.

Which “MIC, S. aureus Mu50” value (S. aureus Mu50 [1]) does the source give for NC[C@H]1O[C@H](O[C@H]2[C@H](O)[C@@H](O[C@H]3O[C@H](CO)[C@@H](O)[C@H](N)[C@H]3O)[C@H](N)C[C@@H]2N)[C@H](O)[C@@H](O)[C@@H]1O [kanamycin] here?
The value was 1000 µg/mL (≈ 2060 µM).

And the “Fold by which 7b and 12a are more effective than the antibiotic (MIC)” value (S. aureus Mu50 [1])?
Its value is > 1300 fold.

How did the “Fold by which 7b and 12a are more effective than the antibiotic (MIC)” value (S. aureus Mu50 [1]) turn out when CCn1cc(C(=O)O)c(=O)c2cc(F)c(N3CCNCC3)cc21 [norfloxacin] was run?
The value was > 330 fold.

How did the “Fold by which 7b and 12a are more effective than the antibiotic (MIC)” value (S. aureus Mu50 [1]) turn out when CO[C@H]1/C=C/O[C@@]2(C)Oc3c(C)c(O)c4c(O)c(c(/C=N/N5CCN(C)CC5)c(O)c4c3C2=O)NC(=O)/C(C)=C\C=C\[C@H](C)[C@H](O)[C@@H](C)[C@@H](O)[C@@H](C)[C@H](OC(C)=O)[C@@H]1C [rifampicin] was run?
Its value is > 1300 fold.

What about the MIC (S. aureus Mu50 [1]; [6]) of the same compound?
Its MIC is 1000 µg/mL.

For CN(C)[C@@H]1C(O)=C(C(N)=O)C(=O)[C@@]2(O)C(O)=C3C(=O)c4c(O)cccc4[C@@](C)(O)[C@H]3C[C@@H]12 [tetracycline], which “Fold by which 7b and 12a are more effective than the antibiotic (MIC)” value (S. aureus Mu50 [1]) is on record?
The value was > 80 fold.

And the MIC (S. aureus Mu50 [1]; [6])?
Its MIC is 63 µg/mL.

Which results are given for polymyxin B?
MIC, S. aureus Mu50 (S. aureus Mu50 [1]): 31 µg/mL; Fold by which 7b and 12a are more effective than the antibiotic (MIC) (S. aureus Mu50 [1]): > 40 fold

From article PMC4778717 (ChemMedChem, 2015)
